Results taken from ChEMBL document CHEMBL3393024, “Multidrug resistance-reversal effects of resin glycosides from Dichondra repens” (Bioorg Med Chem Lett, 2015).

Legend:
[1] = Cytotoxicity against human KB/VCR cells at 25 uM after 72 hrs by SRB method; assay type: functional
Summary of the method: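 Test sample was given alone at 25 µM, and cytotoxicity was expressed as percent inhibition ratio.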

[2] = Resistance factor, ratio of vincristine IC50 to vincristine IC50 in presence of compound for human KB/VCR cells; assay type: functional
Summary of the method: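 Vincristine was serially diluted from 0.125 to 1 µM and tested with or without 25 µM test sample. Resistance factor is the vincristine IC50 alone divided by the vincristine IC50 with sample.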

[3] = Cytotoxicity against human KB/VCR cells at 10 uM after 72 hrs by SRB method; assay type: functional
[4] = Cytotoxicity against human KB/VCR cells after 72 hrs by SRB method; assay type: functional, cell-based

| SMILES | inhibition at 25 µM [1] | Ratio IC50 [2] | inhibition at 10 µM [3] | IC50 [4] |
| --- | --- | --- | --- | --- |
| CCCCC[C@@H](CCCCCCC[C@H](O)CC(=O)O)O[C@@H]1O[C@H](CO[C@@H]2O[C@@H](C)[C@H](O)[C@@H](O)[C@H]2OC(=O)[C@H](C)[C@@H](C)O)[C@@H](O)[C@H](O)[C@H]1O[C@@H]1O[C@H](CO)[C@@H](O[C@@H]2O[C@@H](C)[C@H](O)[C@@H](OC(=O)[C@H](C)[C@@H](C)O)[C@H]2O)[C@H](O)[C@H]1O | 0.83% | 1.32 |  |  |
| CCCCC[C@@H](CCCCCCCCCC(=O)O)O[C@@H]1O[C@H](CO[C@@H]2O[C@@H](C)[C@H](O)[C@@H](O)[C@H]2OC(=O)[C@H](C)[C@@H](C)O)[C@@H](O)[C@H](O)[C@H]1O[C@@H]1O[C@H](CO)[C@@H](O[C@@H]2O[C@@H](C)[C@H](O)[C@@H](OC(=O)[C@H](C)[C@@H](C)O)[C@H]2O)[C@H](O)[C@H]1O | 2.52% | 1.19 |  |  |
| CCCCC[C@H](O)CCCCCCCCCC(=O)O[C@H]1[C@H](O[C@H]2C(O)O[C@H](CO)[C@@H](O)[C@@H]2O)O[C@@H](C)[C@H](OC(=O)[C@H](C)[C@@H](C)O)[C@H]1O[C@@H]1O[C@@H](C)[C@H](O)[C@@H](O)[C@H]1O (some centres not stated) | 1.35% | 1.78 |  |  |
| CCC[C@H](O)CCCCCCCCCC(=O)O[C@H]1[C@H](O[C@H]2C(O)O[C@H](CO)[C@@H](O)[C@@H]2O)O[C@@H](C)[C@@H](OC(=O)[C@H](C)[C@@H](C)O)[C@H]1O[C@@H]1O[C@@H](C)[C@H](O)[C@@H](O)[C@H]1O (some centres not stated) | 1.64% | 1.03 |  |  |
| CCCCC[C@H](O)CCCCCCCC(=O)O[C@H]1[C@H](O[C@H]2C(O)O[C@H](COC(C)=O)[C@@H](O)[C@@H]2O)O[C@@H](C)[C@@H](OC(=O)[C@H](C)[C@@H](C)O)[C@H]1O[C@@H]1O[C@@H](C)[C@H](O)[C@@H](O)[C@H]1O (some centres not stated) | 0.85% | 1.36 |  |  |
| COc1ccc(CCN(C)CCCC(C#N)(c2ccc(OC)c(OC)c2)C(C)C)cc1OC (configuration not stated) |  |  | 0.45% |  |
| CC[C@]1(O)C[C@H]2CN(CCc3c([nH]c4ccccc34)[C@@](C(=O)OC)(c3cc4c(cc3OC)N(C=O)[C@H]3[C@@](O)(C(=O)OC)[C@H](OC(C)=O)[C@]5(CC)C=CCN6CC[C@]43[C@@H]65)C2)C1 [VINCRISTINE] |  |  |  | 0.57 µM |
